Source: PubChem BioAssay
NadD block = blocks S. aureus nicotinate mononucleotide adenylyltransferase; AID 602399; actives 0.78% (n = 360,000); inhibition, % at 20 µM; purified NadD enzyme, colorimetric absorbance read-out; in the data active = inhibition above about 26%
Myeloid diff 2 = myeloid differentiation induction; actives 1% (n = 360,000); calls only at 10 µM; ER-HoxA9 myeloid progenitors, lysozyme-GFP differentiation, flow cytometry;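 active = normalized GFP-positive differentiation at or above the plate's own cutoff, the solvent-only control mean plus 3 SD; inconclusive = no clear call, values can overlap the other calls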;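 also: cells exposed to compound for four days before flow analysis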
PP1 counter = PP1-alpha (human) inhibition in PP5 counter-screen; purified PP1alpha, OMFP fluorescence; inhibition, % at 6.7 µM; actives 0.9% (n = 320,000); AID 2235;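 active = inhibition above the mean inhibition of all tested compounds plus 3 SD, computed separately for each screening campaign, cut at about 15% in these data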
PP5 inh = PP5 (human) phosphatase inhibition; P53041; purified PP5c, OMFP substrate fluorescence; inhibition, % at 6.7 µM; actives 0.18% (n = 320,000);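 active = inhibition above the campaign's mean inhibition across all tested compounds plus 3 SD, cut at about 9.5% in these data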;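 also: 0% = DMSO only and 100% = 100 µM cantharidin control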
Target sequence (P53041 whole entry, looked up): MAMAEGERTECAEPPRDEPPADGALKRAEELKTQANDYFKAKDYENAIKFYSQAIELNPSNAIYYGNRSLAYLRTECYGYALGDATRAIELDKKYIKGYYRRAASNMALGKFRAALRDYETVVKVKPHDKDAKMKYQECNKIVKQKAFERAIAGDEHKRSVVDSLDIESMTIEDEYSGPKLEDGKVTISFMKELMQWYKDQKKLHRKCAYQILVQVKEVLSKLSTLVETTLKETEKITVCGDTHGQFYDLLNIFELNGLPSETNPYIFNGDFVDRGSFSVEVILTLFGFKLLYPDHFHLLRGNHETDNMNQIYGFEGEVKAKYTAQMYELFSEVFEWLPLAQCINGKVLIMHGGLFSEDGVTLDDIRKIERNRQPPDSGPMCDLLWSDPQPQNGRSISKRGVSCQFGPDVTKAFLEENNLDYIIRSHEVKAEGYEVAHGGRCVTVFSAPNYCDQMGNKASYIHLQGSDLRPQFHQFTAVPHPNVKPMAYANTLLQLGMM
HCV core dimer = HCV core protein dimerization inhibition; AID 1899; inhibition, % at 5 µM; actives 0.33% (n = 300,000); TR-FRET GST/Flag-core106 dimerization, 1536-well;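 active = inhibition above the mean of all tested compounds plus 3 SD, set per screening campaign, cut at about 45% in these data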
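Material: Tagged HCV core106 pair (GST and Flag) | Amount: GST-core106 13.5 nM, Flag-core106 17 nM | Medium: KF-containing HEPES buffer, pH 7.45, DTT, CHAPS, BSA | Reagent: Eu donor and XL665 acceptor anti-tag antibodies | Schedule: 4 h at 22.5 °C | Technique: Time-resolved FRET, ex 340 nm, em 617 and 671 nm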
Fh CTSL1 inh = cathepsin L1 inhibition, PFM18AAP counter-screen; recombinant F. hepatica cathepsin L1, Z-Leu-Arg-MCA fluorescence; inhibition, % at 5.96 µM; actives 0.49% (n = 300,000);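 active = inhibition above the mean of all tested compounds plus 3 SD, set per screening campaign, cut at about 17% in these data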;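 also: 0% = plate median of test compound wells and 100% = 1 µM Z-Phe-Ala-diazomethylketone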
* = called active by the depositor; i = inactive; u = inconclusive; x = no result given; + = active, no number; ! = a repeat was not active. Most compounds without a hit are left out; they make up all but 3.1% or so of the library.

SMILES	NadD block	Myeloid diff 2	PP1 counter	PP5 inh	HCV core dimer	Fh CTSL1 inh
O=c1cc(CSc2ccc(Cl)cc2)nc(-c2ccccn2)[nH]1	-7	u	16*	-2	-1	2
COc1cc(CNc2ccc3[nH]c(=O)[nH]c3c2)ccc1OCc1c(F)cccc1Cl	3	i	x	x	x	x
O=C(COc1cccc2cccnc12)N/N=C/c1ccccc1O	4	i	-1	-3	-3	5
O=C1N=c2ccc(Br)cc2=C1c1sc(=S)n(NS(=O)(=O)c2ccccc2)c1O	21	i	3	0	-2	28*
Cc1ccc(Cc2c(-c3ccco3)nc3c(C)cc(Br)cn23)cc1	15	+	x	x	x	x
Cn1nnnc1Sc1ncnc2scc(-c3ccccc3)c12	13	x	0	4	65*	0
C#CCOCCOCCOCCNc1nc(N2CCN(C(=O)[C@H]([C@@H](C)O)n3cc(CCCCN)nn3)CC2)nc(N2CCN(C(=O)[C@H](CCCCN)n3cc(CC(C)O)nn3)CC2)n1 (some centres undefined)	-8	i	1	1	-1	-2
COC(=O)c1ccccc1C(=O)N1CCCC(CNC(=O)c2ccc(F)cc2)C1 (centres undefined)	-3	i	0	-1	-2	2
Cc1cc(C)c2c(c1)CC(C)(C)CC2=O	2	i	x	x	x	x
COc1ccc(C(=O)Nc2ccccc2C(=O)NC(C(=O)NCc2ccco2)C(C)C)cc1 (centres undefined)	-7	i	-1	-6	-1	48*
S=C(c1cn(CCOc2cccc3ccccc23)c2ccccc12)N1CCCC1	6	i	24*	2	-34	-1
COc1ccc(-c2c(C#Cc3ccsc3)c3cc(-c4ccc(OC)c(F)c4)ccc3n2C)cc1	13	i	-2	1	x	x
COc1ccc(C(C)(O)c2nc(-c3ccncc3)cs2)cc1 (centres undefined)	-10	+	x	x	x	x
COc1ccc(OC)c(CCNC(=O)CCn2nc(C)c3c(C)n(-c4ccccc4)nc3c2=O)c1	-3	i	-3	-1	8	1
CC(C)(C)c1ccc(C(=O)NC(=O)COC(=O)CCS(=O)(=O)c2ccccc2)cc1	-6	i	1	0	x	x
COc1ccc(S(=O)(=O)N2CCCCC2)cc1NC(=O)CCc1nc2ccccc2c(=O)[nH]1	4	i	-1	-1	2	28*
COc1ccc(CCn2c(N)c(C(=O)NCc3ccco3)c3nc4ccccc4nc32)cc1	11	x	4	1	16	-2
CC(=O)Nc1ccc(S(=O)(=O)Nc2nc(C)nc3sc(C)c(C)c23)cc1	-6	i	x	x	x	x
CCO/C=C1\N=C(c2ccc(F)cc2)OC1=O	2	i	-1	-2	-15	36*
COc1ccc(Cn2cc(CN3CCOCC3)nn2)cc1	-2	i	x	x	x	x
C=CCC1NS(=O)(=O)OCC1NC(=O)OCC(Cl)(Cl)Cl (centres undefined)	1	i	-2	3	-3	20*
COc1ccc(C(=O)Nc2ccccc2C(=O)NCCN2CCOCC2)cc1OC	-1	+	-5	1	-1	1
C/C(=C(/CCO)SSCC1CCCO1)N(C=O)Cc1cnc(C)nc1N (centres undefined)	-1	+	-6	0	-5	1
CCN(CC)c1ccc(C(=O)NNC(=O)CCl)cc1	-9	i	0	-2	1	58*
O=C(NC1CCCC(C(F)(F)F)C1)c1ccc([N+](=O)[O-])o1 (centres undefined)	10	+	x	x	x	x
SMILES	NadD block	Myeloid diff 2	PP1 counter	PP5 inh	HCV core dimer	Fh CTSL1 inh
CCOc1cc(/C=C2/SC(=S)N(Cc3ccccc3)C2=O)ccc1O	-7	+	4	-2	-6	3
Cc1ccccc1-c1cc2c(nn1)-c1ccccc1C2=O	3	i	-6	1	15	71*
O=C1CCC(c2ccccc2)N1c1ccccc1 (centres undefined)	4	i	x	x	x	x
Cc1c(C(=O)OCc2ccccc2)[nH]c2c1C(=O)CC(c1ccco1)C2 (centres undefined)	16	u	9	0	51*	0
Cc1oc(-c2ccc(Cl)cc2)nc1CN1CCC(C(=O)N2CCc3ccccc3C2)CC1	7	+	3	-1	0	5
O=C(CC1CCCC1)N1CCN(S(=O)(=O)c2ccccc2)CC1	4	+	-3	2	x	x
COc1ccc2nc(Nc3ccccc3OC)sc2c1	-3	i	3	3	-3	-2
Cc1cc(C(=O)N2CCC2(C)C(=O)NS(=O)(=O)c2cccc(Cl)c2)nn1C (centres undefined)	2	i	x	x	x	x
CC(C)CN(C(=O)COC(=O)c1ccc(Br)cc1)c1c(N)n(Cc2ccccc2)c(=O)[nH]c1=O	-2	i	0	-1	-1	1
CCc1nc2ccc(C(=O)N3CCN(C(=O)c4ccco4)CC3)cn2c1N(CC)CCOC	3	i	x	x	x	x
CCc1c(C)nc2ncnn2c1Nc1ccc(C)cc1	-5	i	2	2	5	3
CC(=O)c1sc2nc(CSc3nnnn3-c3ccccc3)[nH]c(=O)c2c1C	18	i	8	3	74*	5
O=C(N/N=C/c1c[nH]c2ccccc12)c1cc(-c2ccccc2)n[nH]1	3	i	3	4	-9	4
Cc1ccc(OCCCN2C(=O)C(=O)c3cccc(C)c32)cc1	-1	i	16*	2	12	3
COc1ccc(N2C(=O)/C(=C/c3ccc([N+](=O)[O-])cc3)C=C2c2ccccc2)cc1	16	+	-1	2	17	0
CCCCn1c(N)c(N(CCOC)C(=O)CCNC(=O)c2ccc(Br)cc2)c(=O)[nH]c1=O	5	i	-3	0	0	0
O=S(=O)(c1ccc(-c2n[nH]c(=S)o2)cc1)N1CCCC1	3	i	-1	-1	-3	2
CC(C)C[C@@H](CN)NC(=O)c1nc[nH]c1C(=O)N[C@@H](CC(C)C)C(=O)CNC[C@H](C)NC(=O)c1nc[nH]c1C(=O)N[C@@H](CC(C)C)C(=O)O	24	i	x	x	x	x
N#CCC(=O)N/N=C\c1ccc(OC/C=C/c2ccccc2)cc1	19	u	17*	1	24	-1
CCc1nnc(NC(=O)c2cc(-c3ccccn3)nc3ccccc23)s1	6	i	-1	-2	1	-5
Cc1nnc(N2C(=O)C(O)=C(C(=O)c3ccco3)C2c2cccc3ccccc23)s1 (centres undefined)	13	i	0	0	11	-1
CCCCOc1ccc(-c2cc(C(F)(F)F)c(C#N)c(SCC(=O)O)n2)cc1	8	+	-3	0	2	4
